These results are taken from ChEMBL document CHEMBL4680093 (J Med Chem, 2016).

As a reminder, the EC50 is the concentration needed to bring the measured effect to its halfway point. One may read the inhibition as the share of the control response that was lost under treatment. Usually clearance stands for the rate of elimination divided by the concentration. The term bioavailability denotes the share of a dose that reaches the circulation, judged against a reference dose that is usually intravenous. As a reminder, the AUC is the area under the concentration-time curve, a measure of exposure. The Tmax is the time at which the peak concentration occurs. What is called half-life is how long it takes for the measured level to halve. Usually IC50 stands for the concentration that gives 50% inhibition.

Each structure is given as a SMILES string.

Data set [1] has as its system Mus musculus. The data set is described as follows: Improvement in lipid profile in C57BL/6-Lep^ob (ob/ob) mouse assessed as total cholesterol level at 20 mg/kg, po dosed once daily for 25 days co-treated with 300 mg/kg. po QD for 25 days metformin (reference value: 286.6 +/- 6.3 mg/dl). The note with it: time 25 day.
The target in data set [2] is T1, Mineralocorticoid receptor (Homo sapiens, UniProt P08235).
T1 sequence (P08235 whole entry): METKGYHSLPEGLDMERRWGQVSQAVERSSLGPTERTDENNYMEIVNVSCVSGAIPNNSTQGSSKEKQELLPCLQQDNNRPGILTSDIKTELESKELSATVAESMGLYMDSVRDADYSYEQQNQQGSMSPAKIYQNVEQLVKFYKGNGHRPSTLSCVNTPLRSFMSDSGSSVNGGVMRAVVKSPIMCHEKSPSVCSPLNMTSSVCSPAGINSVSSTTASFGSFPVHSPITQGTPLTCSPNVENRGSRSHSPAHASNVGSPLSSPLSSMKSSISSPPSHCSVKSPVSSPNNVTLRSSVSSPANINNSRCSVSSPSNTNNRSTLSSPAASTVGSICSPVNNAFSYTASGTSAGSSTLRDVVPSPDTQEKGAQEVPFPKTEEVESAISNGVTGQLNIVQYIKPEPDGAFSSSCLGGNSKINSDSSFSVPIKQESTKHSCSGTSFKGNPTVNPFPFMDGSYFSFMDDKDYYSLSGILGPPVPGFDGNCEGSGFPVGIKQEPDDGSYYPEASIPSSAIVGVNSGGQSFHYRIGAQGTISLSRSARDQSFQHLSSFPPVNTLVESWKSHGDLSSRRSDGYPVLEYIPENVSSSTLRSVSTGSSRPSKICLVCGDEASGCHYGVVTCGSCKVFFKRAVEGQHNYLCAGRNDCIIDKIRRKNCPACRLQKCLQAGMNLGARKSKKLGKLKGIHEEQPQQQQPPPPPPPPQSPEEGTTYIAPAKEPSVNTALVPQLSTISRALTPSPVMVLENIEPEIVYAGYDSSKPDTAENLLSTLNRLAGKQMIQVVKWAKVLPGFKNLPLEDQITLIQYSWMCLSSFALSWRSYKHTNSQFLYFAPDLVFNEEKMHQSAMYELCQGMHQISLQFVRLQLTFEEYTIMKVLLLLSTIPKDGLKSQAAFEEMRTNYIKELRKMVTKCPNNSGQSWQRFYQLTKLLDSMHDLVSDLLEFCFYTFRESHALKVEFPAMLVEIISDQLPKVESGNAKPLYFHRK
Nature of the data set: Agonist activity at mineralocorticoid receptor (unknown origin).

The nature of data set [3]: Toxicity in dog assessed as induction of abnormal changes in respiratory system up to 400 mg/kg, po. It is filed as organism-based, Canis lupus familiaris. The note with it: in vivo. The essentials:
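Dogs fitted with telemetry were given oral doses of up to 400 mg/kg. Cardiovascular and respiratory systems were monitored for abnormal changes.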

Data set [4] deals with T2, 11-beta-hydroxysteroid dehydrogenase type 2 (Homo sapiens) (UniProt P80365).
T2 sequence (whole entry): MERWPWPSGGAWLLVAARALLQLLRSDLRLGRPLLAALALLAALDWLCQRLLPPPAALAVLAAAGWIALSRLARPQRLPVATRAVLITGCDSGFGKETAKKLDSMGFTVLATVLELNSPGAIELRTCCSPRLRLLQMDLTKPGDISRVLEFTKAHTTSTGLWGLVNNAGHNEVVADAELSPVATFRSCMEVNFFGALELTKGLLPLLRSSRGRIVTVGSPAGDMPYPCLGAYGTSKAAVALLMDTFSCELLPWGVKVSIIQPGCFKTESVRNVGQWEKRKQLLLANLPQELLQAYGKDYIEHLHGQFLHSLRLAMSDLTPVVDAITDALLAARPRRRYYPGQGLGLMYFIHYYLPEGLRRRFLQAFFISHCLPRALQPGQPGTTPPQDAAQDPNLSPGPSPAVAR
Nature of the data set: Inhibition of human 11beta-HSD2 expressed in microsomes at 1 uM relative to control. The note with it: Microsome.

In data set [5] the test system is Mus musculus. The data set is described as follows: Improvement in lipid profile in C57BL/6-Lep^ob (ob/ob) mouse assessed as LDL cholesterol level at 20 mg/kg, po dosed once daily for 25 days (reference value: 30.3 +/- 0.8 mg/dl). Format: functional. The note with it: time 25 day.
A short description of data set [6]: Clearance in rat at 1 mg/kg, iv. The following applies: in vivo. Format: ADME, organism-based.
Data set [7] in a line: Oral bioavailability in rat at 5 mg/kg. It is filed as ADME, organism-based. The note with it: in vivo. The essentials: (§1)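 Single-dose PK study. The iv dose was given in 10% hydroxypropyl-β-cyclodextrin and the oral dose in 0.5% methylcellulose/1% Tween80. Mouse and rat received 1 mg/kg iv and 5 mg/kg po. Dog received 0.5 mg/kg iv and 4 mg/kg po. CL, Vss, t1/2, AUC, Cmax, tmax and F were derived.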

Data set [8] has as its system Mus musculus. Nature of the data set: Improvement in lipid profile in C57BL/6-Lep^ob (ob/ob) mouse assessed as triglyceride level at 20 mg/kg, po dosed once daily for 25 days co-treated with 300 mg/kg. po QD for 25 days metformin (reference value: 90.9 +/- 5.5 mg/dl). The following applies: time 25 day.
A short description of data set [9]: Reduction in HbA1c level in C57BL/6-Lep^ob (ob/ob) mouse at 20 mg/kg, po dosed once daily for 25 days and co-treated with 300 mg/kg. po QD for 25 days metformin relative to control. On the set-up: scale not given: the % may be the effect or the level left. The following applies: time 25 day.
The species named for another data set is Homo sapiens. The data set is described as follows: Selectivity index, ratio of IC50 for human 11beta-HSD2 to IC50 for human 11beta-HSD1.
Data set [10] is described as follows: Protein binding in mouse plasma. It is filed as ADME, cell-free. The note with it: read-out: PPB.
A short description of data set [11]: AUC in mouse at 1 mg/kg, iv. It is filed as ADME, organism-based. Details: dose 1 mg/kg. The following applies: in vivo.
Data set [12] deals with Mus musculus. Nature of the data set: Toxicity in mouse assessed as induction of abnormal changes in central nervous system up to 1000 mg/kg, po. The note with it: in vivo.
Data set [13] is described as follows: Tmax in mouse at 5 mg/kg, po. Format: ADME, organism-based. The following applies: in vivo. The essentials: as §1
Data set [14] is described as follows: Half life in rat at 1 mg/kg, iv. Format: ADME, organism-based. The note with it: in vivo.
Data set [15] relates to Mus musculus. Nature of the data set: In-vivo inhibition of 11beta-HSD1 activity in C57BL/6 mouse epididymal fat assessed as reduction in cortisone to-cortisol conversion at 3 to 30 mg/kg, po measured after 2 to 6 hrs by ELISA. It is filed as functional, organism-based. The note with it: Epididymal fat pad, dose 3-30 mg/kg, time 2-6 hrs. In a few lines:
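Male C57BL/6 mice dosed orally once at 3, 10 or 30 mg/kg in sterile water containing 0.5% methylcellulose and 1% Tween80, then sacrificed at 2 or 6 h. Liver and epididymal fat pads incubated ex vivo in culture medium containing cortisone. Cortisol formed was measured by ELISA and reported as % inhibition versus vehicle.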
Background: In an ELISA, binding on a coated surface is turned into a signal by an enzyme label.

Data set [16] has as its target T3, 11-beta-hydroxysteroid dehydrogenase type 2 (Homo sapiens, UniProt P80365).
T3 sequence (P80365 whole entry): T2 sequence (whole entry)
The data set is described as follows: Inhibition of human 11beta-HSD2 expressed in microsomes. On the set-up: species or system Microsome.

The nature of data set [17]: AUC in dog at 4 mg/kg, po. The note with it: in vivo. Details: dose 4 mg/kg. Format: ADME, organism-based, Canis lupus familiaris.
Data set [18] can be described thus: Tmax in rat at 5 mg/kg, po. It is filed as ADME, organism-based. The following applies: in vivo. In a few lines: as §1
Data set [19] in a line: AUC in rat at 5 mg/kg, po. It is filed as ADME, organism-based. Details: dose 5 mg/kg. The following applies: in vivo.
Data set [20] can be described thus: Unbound drug level in mouse plasma at 10 mg/kg, po measured after 2 hrs post dose. It is filed as ADME, organism-based. The following applies: in vivo.

Turning to `C[C@@H]1CN(c2ccc(S(C)(=O)=O)cc2F)CCN1c1nccc(C(=O)NC2C3CC4CC2CC(O)(C4)C3)n1` (stereo partly specified), the Activity in the data set with Mus musculus [1] is 235 mg/dL; in data set [3] it was “Non-Toxic”; in the data set with Mus musculus [5] it was 17.1 mg/dL; in the data set with Mus musculus [8], 84.1 mg/dL; in data set [9] it was 1.67%; with Mus musculus [12] it was “Non-Toxic”. This molecule showed an EC50 in data set [2] of over 5 µM. Besides, the inhibition was 6% in [4] and “Dose-dependent effect” in the data set with Mus musculus [15]. Besides, in data set [6], the clearance was 15.5 mL/min/kg. This molecule returned a bioavailability in [7] of 60%. In addition, the Ratio IC50 in the data set filed under Homo sapiens was over 3000. Besides, in [10], the fraction unbound is 0.01. Besides, the AUC in data set [11] is 2350 ng·h/mL; in [17], 11500 ng·h/mL; in [19], 3390 ng·h/mL. The Tmax worked out at 1 h in data set [13] and 1.3 h in [18]. The same molecule showed a half-life in data set [14] of 1.8 h. In addition, the IC50 in data set [16] is over 10 µM. In addition, the “Cp(f)” value in data set [20] is listed as 100 nM.
